Laboratory results as given in ChEMBL document CHEMBL4033622, “Synthesis and the interaction of 2-(1H-pyrazol-4-yl)-1H-imidazo[4,5-f][1,10]phenanthrolines with telomeric DNA as lung cancer inhibitors” (Eur J Med Chem, 2017).
Blank lines part the entries; values can stand above or below the molecule they belong to. The source made the active and inactive calls. The rule behind the calls is not given here.

Experiments:
[1] = tested on: A549; assay: Cytotoxicity against human A549 cells assessed as cell growth inhibition at 10 uM after 36 hrs by CCK8 assay; format: functional, cell-based
[2] = tested on: MRC5; assay: Cytotoxicity against human MRC5 cells after 36 hrs by CCK8 assay; format: cell-based; settings: MRC5, 36 h
[3] = tested on: A549; assay: Cytotoxicity against human A549 cells after 36 hrs by CCK8 assay; format: functional, cell-based; settings: A549, 36 h
[4] = Selectivity index, ratio of IC50 for human MRC5 cells to IC50 for human A549 cells; format: functional
[5] = species: Homo sapiens; assay: Binding affinity to human telomeric 26 mutated DNA up to 40 uM after 24 hrs by SYGR gold staining based electrophoretic mobility shift assay
[6] = species: Homo sapiens; assay: Binding affinity to human telomeric 26 double stranded DNA up to 40 uM after 24 hrs by SYBR gold staining based electrophoretic mobility shift assay
[7] = species: Homo sapiens; assay: Binding affinity to human telomeric 26 G-quadruplex DNA assessed as change in melting temperature at drug/DNA ratio of 1:10 by UV spectrophotometry (reference value: 39.34 degC)
[8] = tested on: A549; assay: Anti-migratory activity against human A549 cells assessed as […] at 0.05 uM after 48 hrs by wound healing assay relative to control; format: functional; settings: A549, 48 h
Procedure, shortened: (§1)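 A549 monolayer seeded at 1 × 10⁵ cells/mL and grown 24 h, then scratched with a pipette tip. Compounds were added and cells kept 48 h in serum-free medium, then photographed. Migration distance was measured against lines fitted to the wound edges, with three points per plate. Inhibition (%) = (1 − D_drug/D_control) × 100. Mean ± SD of three independent experiments in triplicate.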

[9] = tested on: A549; assay: Anti-migratory activity against human A549 cells assessed as […] at 0.1 uM after 48 hrs by wound healing assay relative to control; format: functional; settings: A549, 48 h; procedure, shortened: as §1
[10] = tested on: A549; assay: Anti-migratory activity against human A549 cells assessed as […] at 0.2 uM after 48 hrs by wound healing assay relative to control; format: functional; settings: A549, 48 h; procedure, shortened: as §1
[11] = species: Homo sapiens; assay: Binding affinity to human telomeric 26 G-quadruplex DNA up to 20 uM after 24 hrs by SYBR gold staining based electrophoretic mobility shift assay
[12] = tested on: A549; assay: Cytotoxicity against human A549/ATCC cells after 48 hrs by sulforhodamine B assay; format: functional, cell-based; settings: A549, 48 h
[13] = species: Homo sapiens; assay: Binding affinity to human telomeric 26 G-quadruplex DNA after 24 hrs by SYBR gold staining based electrophoretic mobility shift assay

SMILES: Cn1cc(-c2nc3c4cccnc4c4ncccc4c3[nH]2)c(-c2ccc(F)cc2)n1
growth inhibition (GI) [1]: Active

SMILES: Cc1ccc(-c2nn(-c3ccc([N+](=O)[O-])cc3[N+](=O)[O-])cc2-c2nc3c4cccnc4c4ncccc4c3[nH]2)cc1
growth inhibition (GI) [1]: Active

SMILES: Fc1ccc(-c2n[nH]cc2-c2nc3c4cccnc4c4ncccc4c3[nH]2)cc1
growth inhibition (GI) [1]: Active

SMILES: O=[N+]([O-])c1ccc(-n2cc(-c3nc4c5cccnc5c5ncccc5c4[nH]3)c(-c3ccc(Cl)cc3)n2)c([N+](=O)[O-])c1
growth inhibition (GI) [1]: Active

SMILES: Cc1ccc(-c2nn(C)cc2-c2nc3c4cccnc4c4ncccc4c3[nH]2)cc1
growth inhibition (GI) [1]: Active

SMILES: O=[N+]([O-])c1ccc(-n2cc(-c3nc4c5cccnc5c5ncccc5c4[nH]3)c(-c3ccc(Br)cc3)n2)c([N+](=O)[O-])c1
growth inhibition (GI) [1]: Active

SMILES: Cn1cc(-c2nc3c4cccnc4c4ncccc4c3[nH]2)c(-c2ccc(Br)cc2)n1
growth inhibition (GI) [1]: Active

Activity [5]: inactive | Activity [6]: inactive | ΔTm [7]: 11 °C | Activity [11]: inactive
SMILES: Brc1ccc(-c2nc3c4cccnc4c4ncccc4c3[nH]2)cc1
growth inhibition (GI) [1]: Active | IC50 [2]: 6.88 µM | IC50 [3]: 1.69 µM | Ratio IC50 [4]: 4.07 | inhibition of growth at 0.05 µM [8]: 16.1% | inhibition of growth at 0.1 µM [9]: 23.7% | inhibition of growth at 0.2 µM [10]: 56.1%

SMILES: Cc1ccc(-c2nn(CCCN(C)C)cc2-c2nc3c4cccnc4c4ncccc4c3[nH]2)cc1
growth inhibition (GI) [1]: Active

SMILES: Cc1ccc(-c2n[nH]cc2-c2nc3c4cccnc4c4ncccc4c3[nH]2)cc1
growth inhibition (GI) [1]: Active

SMILES: CN(C)CCCn1cc(-c2nc3c4cccnc4c4ncccc4c3[nH]2)c(-c2ccc(Br)cc2)n1
growth inhibition (GI) [1]: Active

SMILES: Clc1ccc(-c2n[nH]cc2-c2nc3c4cccnc4c4ncccc4c3[nH]2)cc1
growth inhibition (GI) [1]: Active

SMILES: Oc1cn(-c2ccc(Cl)cc2)nc1-c1n[nH]c(=S)n1-c1ccc(F)cc1
GI50 [12]: 13.2 µM

SMILES: O=[N+]([O-])c1ccc(-n2cc(-c3nc4c5cccnc5c5ncccc5c4[nH]3)c(-c3ccc(F)cc3)n2)c([N+](=O)[O-])c1
growth inhibition (GI) [1]: Active

ΔTm [7]: 12.4 °C | Activity [11]: inactive
SMILES: Fc1ccc(-c2nn(Cc3ccccc3)cc2-c2nc3c4cccnc4c4ncccc4c3[nH]2)cc1
growth inhibition (GI) [1]: Active | IC50 [2]: 3.8 µM | IC50 [3]: 1.78 µM | Ratio IC50 [4]: 2.13 | inhibition of growth at 0.05 µM [8]: 34.5% | inhibition of growth at 0.1 µM [9]: 86.6% | inhibition of growth at 0.2 µM [10]: 93.3%

SMILES: CN(C)CCCn1cc(-c2nc3c4cccnc4c4ncccc4c3[nH]2)c(-c2ccc(Cl)cc2)n1
growth inhibition (GI) [1]: Active

ΔTm [7]: 16.3 °C | Activity [11]: inactive
SMILES: Cc1ccc(-c2nn(Cc3ccccc3)cc2-c2nc3c4cccnc4c4ncccc4c3[nH]2)cc1
growth inhibition (GI) [1]: Active | IC50 [2]: 4.76 µM | IC50 [3]: 2.75 µM | Ratio IC50 [4]: 1.73 | inhibition of growth at 0.05 µM [8]: 16.3% | inhibition of growth at 0.1 µM [9]: 54.6% | inhibition of growth at 0.2 µM [10]: 85.8%

SMILES: Nc1ccc(-n2cc(-c3nc4c5cccnc5c5ncccc5c4[nH]3)c(-c3ccc(Br)cc3)n2)nn1
growth inhibition (GI) [1]: Active

ΔTm [7]: 13.5 °C | Activity [11]: inactive
SMILES: Clc1ccc(-c2nn(Cc3ccccc3)cc2-c2nc3c4cccnc4c4ncccc4c3[nH]2)cc1
growth inhibition (GI) [1]: Active | IC50 [2]: 4.17 µM | IC50 [3]: 2.08 µM | Ratio IC50 [4]: 2 | inhibition of growth at 0.05 µM [8]: 24.7% | inhibition of growth at 0.1 µM [9]: 54.2% | inhibition of growth at 0.2 µM [10]: 94.4%

SMILES: CN(C)CCCn1cc(-c2nc3c4cccnc4c4ncccc4c3[nH]2)c(-c2ccc(F)cc2)n1
growth inhibition (GI) [1]: Active

Activity [13]: Dose-dependent effect | Activity [5]: inactive | Activity [6]: inactive | ΔTm [7]: 20.5 °C | Activity [11]: Active
SMILES: Brc1ccc(-c2nn(Cc3ccccc3)cc2-c2nc3c4cccnc4c4ncccc4c3[nH]2)cc1
growth inhibition (GI) [1]: Active | IC50 [2]: 3.83 µM | IC50 [3]: 1.48 µM | Ratio IC50 [4]: 2.58 | inhibition of growth at 0.05 µM [8]: 48.3% | inhibition of growth at 0.1 µM [9]: 78.8% | inhibition of growth at 0.2 µM [10]: 98.4%

SMILES: Brc1ccc(-c2n[nH]cc2-c2nc3c4cccnc4c4ncccc4c3[nH]2)cc1
growth inhibition (GI) [1]: Active

SMILES: Cn1cc(-c2nc3c4cccnc4c4ncccc4c3[nH]2)c(-c2ccc(Cl)cc2)n1
growth inhibition (GI) [1]: Active
